Experimental data taken from ChEMBL document CHEMBL4402603, “Structure-Activity Relationship of SPOP Inhibitors against Kidney Cancer” (J Med Chem, 2020).
Calls of active or inactive are those of the source. No cut-off for these calls is given here.

Experiments:
[1] = biological target: Speckle-type POZ protein (Homo sapiens) (UniProt O43791); experiment: Binding affinity to recombinant N-terminal GST/His-tagged MATH binding domain SPOP (unknown origin) expressed in Escherichia coli BL21 (DE3) assessed as change in melting temperature at 10 fold compound incubated for 15 mins by nano differential scanning fluorimetry (reference value: -1.7 degreeC)
Chain of Speckle-type POZ protein (Homo sapiens) (O43791 whole entry, the tested form may be a part): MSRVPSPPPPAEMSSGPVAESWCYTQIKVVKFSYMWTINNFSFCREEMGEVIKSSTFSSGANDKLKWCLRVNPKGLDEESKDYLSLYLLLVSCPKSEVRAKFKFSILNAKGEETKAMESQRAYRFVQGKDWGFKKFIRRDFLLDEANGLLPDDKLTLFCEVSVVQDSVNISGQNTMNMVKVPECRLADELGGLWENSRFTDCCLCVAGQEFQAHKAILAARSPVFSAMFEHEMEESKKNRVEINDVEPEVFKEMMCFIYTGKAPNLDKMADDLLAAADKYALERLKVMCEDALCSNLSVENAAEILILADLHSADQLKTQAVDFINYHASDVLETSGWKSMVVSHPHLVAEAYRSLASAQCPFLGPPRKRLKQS

[2] = tested on: A498; experiment: Antiproliferative activity against human A498 cells assessed as reduction in cell viability incubated for 72 hrs by MTT assay; assay type: functional, cell-based; conditions: A498, 72 h
Procedure, shortened: (§1)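 MTT read-out. Cells seeded at 1,000-2,200/well, grown 12 hr at 37 °C before compound, then exposed 72 hr. MTT for 4 hr, formazan dissolved in DMSO, A490 read. Untreated cells = 100% proliferation. IC50 quantitated; mean ± SD, n = 3.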

[3] = tested on: OS-RC-2; experiment: Antiproliferative activity against human OS-RC2 cells assessed as reduction in cell viability incubated for 72 hrs by MTT assay; assay type: functional, cell-based; conditions: OS-RC-2, 72 h; procedure, shortened: as §1
[4] = tested on: HK-2; experiment: Cytotoxicity against human HK2 cells assessed as reduction in cell viability incubated for 72 hrs by MTT assay; assay type: cell-based; conditions: HK-2, 72 h
[5] = tested on: A498; experiment: Inhibition of colony formation in human A498 cells at 1 to 5 uM incubated for 12 days by crystal violet dye based assay; assay type: functional, cell-based
Procedure, shortened: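 Cells seeded at 1,000/well, grown 12 days at 37 °C, 5% CO2, medium renewed every 3 days. Fixed with 10% acetic acid/10% methanol for 15 min, stained with 1% crystal violet for 10 min.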

[6] = biological target: Speckle-type POZ protein (Homo sapiens) (UniProt O43791); experiment: Inhibition of SPOP in HEK293T cells assessed as reduction in cell viability incubated for 72 hrs by MTT assay; assay type: cell-based
[7] = tested on: Hs 766; experiment: Cytotoxicity against human Hs766T cells assessed as reduction in cell viability incubated for 72 hrs by MTT assay; assay type: cell-based; conditions: Hs 766, 72 h
Procedure, shortened: (§2)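 Cells maintained in DMEM/10% FBS at 37 °C, 5% CO2. Cell proliferation quantified by MTT after 72 hr compound exposure, A490 read. Untreated cells = 100%. Mean ± SD, n = 3.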

[8] = tested on: NCI-H1299; experiment: Cytotoxicity against human H1299 cells assessed as reduction in cell viability incubated for 72 hrs by MTT assay; assay type: cell-based; conditions: NCI-H1299, 72 h; procedure, shortened: as §2
[9] = tested on: U-251; experiment: Cytotoxicity against human U251 cells assessed as reduction in cell viability incubated for 72 hrs by MTT assay; assay type: cell-based; conditions: U-251, 72 h; procedure, shortened: as §2
[10] = tested on: A549; experiment: Cytotoxicity against human A549 cells assessed as reduction in cell viability incubated for 72 hrs by MTT assay; assay type: cell-based; conditions: A549, 72 h; procedure, shortened: as §2
[11] = Selectivity index, ratio of IC50 for human Hs766T to IC50 for human A498 cells
[12] = Selectivity index, ratio of IC50 for human A549 to IC50 for human A498 cells
[13] = biological target: Speckle-type POZ protein (Homo sapiens) (UniProt O43791); experiment: Binding affinity to recombinant N-terminal GST/His-tagged SPOP (unknown origin) (23 to 337 residues) expressed in Escherichia coli BL21 (DE3) assessed as change in melting temperature at 5 fold compound incubated for 15 mins by nano differential scanning fluorimetry (reference value: -1.9 degreeC)
[14] = biological target: Speckle-type POZ protein (Homo sapiens) (UniProt O43791); experiment: Binding affinity to recombinant N-terminal GST/His-tagged SPOP (unknown origin) MATH binding domain expressed in Escherichia coli BL21 (DE3) assessed as change in melting temperature at 10 fold compound by SYPRO Orange dye based differential scanning fluorimetry (reference value: -1.7 degreeC)
[15] = biological target: T1, Speckle-type POZ protein/PTEN (Homo sapiens) (UniProt P60484+O43791); experiment: Inhibition of SPOP/PTEN interaction in human OS-RC2 cells assessed as increase in SPOP level at 1 to 50 uM incubated for 20 mins by DARTS based Western blot analysis; assay type: cell-based
T1 sequence (O43791 whole entry, looked up): as the sequence (O43791 whole entry, the tested form may be a part) above
T1 sequence (P60484 whole entry, looked up): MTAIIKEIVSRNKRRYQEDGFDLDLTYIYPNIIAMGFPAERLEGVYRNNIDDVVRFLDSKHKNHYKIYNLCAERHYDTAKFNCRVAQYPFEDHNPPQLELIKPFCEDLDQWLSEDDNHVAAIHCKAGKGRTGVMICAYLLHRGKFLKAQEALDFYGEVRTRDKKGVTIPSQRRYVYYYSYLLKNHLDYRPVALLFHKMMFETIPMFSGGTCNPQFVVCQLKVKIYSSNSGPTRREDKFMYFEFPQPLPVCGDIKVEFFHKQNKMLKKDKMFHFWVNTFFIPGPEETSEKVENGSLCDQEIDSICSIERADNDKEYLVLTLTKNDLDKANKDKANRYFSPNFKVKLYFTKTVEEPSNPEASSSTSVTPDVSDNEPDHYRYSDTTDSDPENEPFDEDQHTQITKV
Procedure, shortened: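 DARTS. Lysates of 1×10⁶ cells in TNC buffer, 120 μg per tube, incubated with compound at 0, 1, 5, 10 or 50 μM for 20 min at rt. Pronase digestion 10 min at rt (1:1000 for A498, 1:2000 for OS-RC-2), stopped with protease inhibitors, then SPOP western blot. Triplicate experiments.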

[16] = biological target: T1, Speckle-type POZ protein/PTEN (Homo sapiens); experiment: Inhibition of SPOP/PTEN interaction in human HEK293T cells assessed as reduction in PTEN level incubated for 8 hrs by Western blot analysis; assay type: cell-based
[17] = biological target: Speckle-type POZ protein (Homo sapiens) (UniProt O43791); experiment: Inhibition of SPOP signalling in human A498 cells assessed as accumulation of PTEN incubated for 12 hrs by Western blot analysis; assay type: cell-based
Procedure, shortened: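 Cells treated with SPOP inhibitor at different concentrations for 12 hr, lysed in RIPA, protein by BCA. Samples run on 12% SDS-PAGE, blotted to nitrocellulose, primary antibody overnight at 4 °C, HRP secondary, ECL detection. GAPDH loading control. Triplicate experiments.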

[18] = biological target: Speckle-type POZ protein (Homo sapiens) (UniProt O43791); experiment: Inhibition of SPOP signalling in human A498 cells assessed as accumulation of DUSP7 incubated for 12 hrs by Western blot analysis; assay type: cell-based
Procedure, shortened: (§3)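 Cells exposed 12 hr to inhibitor at graded concentrations, RIPA lysates normalized by BCA. 12% SDS-PAGE, nitrocellulose transfer, milk block, primary antibody at 4 °C overnight, HRP secondary, ECL. GAPDH loading control.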

[19] = biological target: Speckle-type POZ protein (Homo sapiens) (UniProt O43791); experiment: Inhibition of SPOP signalling in human A498 cells assessed as reduction in AKT phosphorylation at 0.5 to 10 uM incubated for 12 hrs by Western blot analysis; assay type: cell-based; procedure, shortened: as §3
[20] = biological target: Speckle-type POZ protein (Homo sapiens) (UniProt O43791); experiment: Inhibition of SPOP signalling in human A498 cells assessed as reduction in ERK phosphorylation at 0.5 to 10 uM incubated for 12 hrs by Western blot analysis; assay type: cell-based; procedure, shortened: as §3
[21] = biological target: Speckle-type POZ protein (Homo sapiens) (UniProt O43791); experiment: Inhibition of SPOP signalling in human OS-RC2 cells assessed as reduction in AKT phosphorylation at 0.5 to 15 uM incubated for 12 hrs by Western blot analysis; assay type: cell-based; procedure, shortened: as §3
[22] = biological target: Speckle-type POZ protein (Homo sapiens) (UniProt O43791); experiment: Inhibition of SPOP signalling in human OS-RC2 cells assessed as reduction in ERK phosphorylation at 0.5 to 15 uM incubated for 12 hrs by Western blot analysis; assay type: cell-based; procedure, shortened: as §3
[23] = biological target: Speckle-type POZ protein (Homo sapiens) (UniProt O43791); experiment: Inhibition of SPOP signalling in human A498 cells assessed as effect on total AKT level at 0.5 to 10 uM incubated for 12 hrs by Western blot analysis; assay type: cell-based; procedure, shortened: as §3
[24] = biological target: Speckle-type POZ protein (Homo sapiens) (UniProt O43791); experiment: Inhibition of SPOP signalling in human OS-RC2 cells assessed as effect on total AKT level at 0.5 to 15 uM incubated for 12 hrs by Western blot analysis; assay type: cell-based; procedure, shortened: as §3
[25] = biological target: Speckle-type POZ protein (Homo sapiens) (UniProt O43791); experiment: Inhibition of SPOP signalling in human OS-RC2 cells assessed as effect on total ERK level at 0.5 to 15 uM incubated for 12 hrs by Western blot analysis; assay type: cell-based; procedure, shortened: as §3
[26] = biological target: Speckle-type POZ protein (Homo sapiens) (UniProt O43791); experiment: Inhibition of SPOP signalling in human OS-RC2 cells assessed as effect of DUSP7 mRNA expression at 1 to 10 uM incubated for 12 hrs by qRT-PCR analysis; assay type: cell-based
[27] = biological target: T1, Speckle-type POZ protein/PTEN (Homo sapiens); experiment: Inhibition of SPOP/PTEN interaction in human HEK293T cells assessed as reduction in SPOP level incubated for 12 hr by co-immunoprecipitation based Western blot analysis

ΔTm [1]: 3.1 °C
ΔTm [13]: 2.1 °C
ΔTm [14]: 4 °C
inhibition [15]: Active
inhibition [16]: Dose-dependent effect
inhibition [17]: Dose-dependent effect
inhibition [18]: Dose-dependent effect
inhibition [19]: Active
inhibition [20]: Active
inhibition [21]: Active
inhibition [22]: Active
inhibition [23]: inactive
inhibition [24]: inactive
inhibition [25]: inactive
inhibition [26]: inactive
inhibition [27]: Dose-dependent effect
Compound: Cc1cccn2c(=O)c3cc(C(=O)NCCN4CCN(C)CC4)c(=N)n(CCc4cccs4)c3nc12
IC50 [2]: 2.1 µM
IC50 [3]: 3.5 µM
IC50 [4]: > 30 µM
inhibition [5]: Active
inhibition [6]: Active
IC50 [7]: 14.5 µM
IC50 [8]: 10.7 µM
IC50 [9]: 10.2 µM
IC50 [10]: 16.2 µM
Ratio IC50 [11]: >5
Ratio IC50 [12]: >5
